Experimental data reported in ChEMBL document CHEMBL2390917, “Synthesis and biological evaluation of 2-(5-methyl-4-phenyl-2-oxopyrrolidin-1-yl)-acetamide stereoisomers as novel positive allosteric modulators of sigma-1 receptor” (Bioorg Med Chem, 2013).
Where a name gives a salt, the structure may show the parent alone. Calls of active or inactive are those of the source. The rule behind the calls is not given here. Residues, ends and D or L forms follow the SMILES beside them.

Assays:
[1] = target: Sigma non-opioid intracellular receptor 1 (Rattus norvegicus) (UniProt Q9R0C9); experiment: Positive allosteric modulation of Wistar rat sigma 1 receptor assessed as potentiation of PRE-084 effect on electrically-stimulated vas deferens contraction at 10 uM preincubated for 10 mins followed by PRE-084 addition
Chain of Sigma non-opioid intracellular receptor 1 (Rattus norvegicus) (Q9R0C9 whole entry): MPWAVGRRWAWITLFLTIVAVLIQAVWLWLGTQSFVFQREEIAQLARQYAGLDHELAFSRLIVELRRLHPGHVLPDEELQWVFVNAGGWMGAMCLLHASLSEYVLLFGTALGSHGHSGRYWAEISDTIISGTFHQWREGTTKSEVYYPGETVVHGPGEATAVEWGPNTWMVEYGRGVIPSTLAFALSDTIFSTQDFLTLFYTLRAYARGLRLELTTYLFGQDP
In short: (§1)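 Isolated rat vas deferens, proximal ~15 mm segments, in K-H buffer at 32 °C gassed […], with 1.0 g passive tension and a 60 min adaptation. Field-stimulated at 0.1 Hz, 1 ms, 50 V. Cumulative PRE-084 (1–100 µM) was given, then washout and a 30 min rest. Test compound 10 µM was added for 10 min before cumulative PRE-084. Response is % increase over baseline amplitude; n=6, mean ± SEM, paired t-test.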

[2] = target: Sigma non-opioid intracellular receptor 1 (Rattus norvegicus) (UniProt Q9R0C9); experiment: Positive allosteric modulation of Wistar rat sigma 1 receptor assessed as increase in electrically-stimulated vas deferens contraction at 10 uM after 10 mins; in short: as §1
[3] = Binding affinity to L-type calcium channel verapamil binding site (unknown origin) by radioligand displacement assay; set-up: species or system Homo sapiens
[4] = Binding affinity to GABA-gated chloride channel (unknown origin) by radioligand displacement assay; set-up: species or system Homo sapiens
[5] = target: Muscarinic acetylcholine receptor M5 (Homo sapiens, UniProt P08912); experiment: Binding affinity to human muscarinic M5 receptor by radioligand displacement assay
Chain of Muscarinic acetylcholine receptor M5 (P08912 whole entry): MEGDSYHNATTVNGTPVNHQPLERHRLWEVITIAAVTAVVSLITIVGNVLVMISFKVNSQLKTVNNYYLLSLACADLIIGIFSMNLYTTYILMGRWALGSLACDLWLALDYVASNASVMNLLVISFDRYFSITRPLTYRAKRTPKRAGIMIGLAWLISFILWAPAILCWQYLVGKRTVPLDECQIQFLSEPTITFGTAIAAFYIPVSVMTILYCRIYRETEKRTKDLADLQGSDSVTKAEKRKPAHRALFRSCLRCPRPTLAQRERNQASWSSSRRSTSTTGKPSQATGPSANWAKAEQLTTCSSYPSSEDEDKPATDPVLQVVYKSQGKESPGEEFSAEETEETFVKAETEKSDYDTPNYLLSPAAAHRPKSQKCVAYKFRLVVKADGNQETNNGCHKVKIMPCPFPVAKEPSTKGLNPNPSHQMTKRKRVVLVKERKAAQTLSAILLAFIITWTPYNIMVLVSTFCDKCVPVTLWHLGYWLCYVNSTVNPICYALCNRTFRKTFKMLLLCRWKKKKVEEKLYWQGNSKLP

[6] = target: Sigma non-opioid intracellular receptor 1 (Homo sapiens, UniProt Q99720)
Chain of Sigma non-opioid intracellular receptor 1 (Q99720 whole entry): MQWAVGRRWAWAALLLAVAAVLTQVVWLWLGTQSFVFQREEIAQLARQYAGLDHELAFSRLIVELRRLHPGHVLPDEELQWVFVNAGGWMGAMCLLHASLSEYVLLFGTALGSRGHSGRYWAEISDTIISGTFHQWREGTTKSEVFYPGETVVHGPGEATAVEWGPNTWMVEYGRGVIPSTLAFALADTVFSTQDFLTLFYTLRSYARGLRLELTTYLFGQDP

[7] = Binding affinity to P2Y receptor (unknown origin) by radioligand displacement assay; set-up: species or system Homo sapiens
[8] = Binding affinity to peripheral-type BZD receptor (unknown origin) by radioligand displacement assay; set-up: species or system Homo sapiens
[9] = target: Alpha-2A adrenergic receptor (Homo sapiens, UniProt P08913); experiment: Binding affinity to human adrenergic alpha2 receptor by radioligand displacement assay
Chain of Alpha-2A adrenergic receptor (P08913 whole entry): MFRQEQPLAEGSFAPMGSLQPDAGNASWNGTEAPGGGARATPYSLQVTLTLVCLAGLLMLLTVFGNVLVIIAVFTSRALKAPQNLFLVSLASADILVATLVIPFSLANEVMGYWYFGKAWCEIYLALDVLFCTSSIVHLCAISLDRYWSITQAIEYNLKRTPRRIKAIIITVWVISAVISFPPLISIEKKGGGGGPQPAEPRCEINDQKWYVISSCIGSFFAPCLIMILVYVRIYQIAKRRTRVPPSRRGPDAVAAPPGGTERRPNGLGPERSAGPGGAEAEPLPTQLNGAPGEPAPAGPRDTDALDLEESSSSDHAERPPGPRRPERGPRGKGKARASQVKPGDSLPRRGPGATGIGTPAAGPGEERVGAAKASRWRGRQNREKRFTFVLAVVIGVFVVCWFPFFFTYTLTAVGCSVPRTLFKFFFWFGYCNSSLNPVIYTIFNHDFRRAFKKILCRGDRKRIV

[10] = Binding affinity to PCP receptor (unknown origin) by radioligand displacement assay; set-up: species or system Homo sapiens
[11] = target: 5-hydroxytryptamine receptor 2C (Homo sapiens, UniProt P28335); experiment: Binding affinity to human 5-HT2C receptor by radioligand displacement assay
Chain of 5-hydroxytryptamine receptor 2C (P28335 whole entry): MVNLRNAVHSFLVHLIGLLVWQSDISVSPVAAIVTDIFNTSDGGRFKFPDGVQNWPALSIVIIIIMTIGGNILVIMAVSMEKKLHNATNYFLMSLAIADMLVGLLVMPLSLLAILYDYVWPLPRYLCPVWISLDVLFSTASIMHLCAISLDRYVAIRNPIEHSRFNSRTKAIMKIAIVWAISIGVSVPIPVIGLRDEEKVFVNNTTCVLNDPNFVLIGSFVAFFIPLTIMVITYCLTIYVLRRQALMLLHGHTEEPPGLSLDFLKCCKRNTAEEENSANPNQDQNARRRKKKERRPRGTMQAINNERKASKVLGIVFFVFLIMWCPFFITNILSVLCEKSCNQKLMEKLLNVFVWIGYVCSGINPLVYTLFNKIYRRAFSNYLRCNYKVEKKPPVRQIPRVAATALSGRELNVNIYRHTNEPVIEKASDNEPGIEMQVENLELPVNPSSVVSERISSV

[12] = Binding affinity to P2X receptor (unknown origin) by radioligand displacement assay; set-up: species or system Homo sapiens
[13] = target: Type-2 angiotensin II receptor (Homo sapiens, UniProt P50052); experiment: Binding affinity to human angiotensin AT2 receptor by radioligand displacement assay
Chain of Type-2 angiotensin II receptor (P50052 whole entry): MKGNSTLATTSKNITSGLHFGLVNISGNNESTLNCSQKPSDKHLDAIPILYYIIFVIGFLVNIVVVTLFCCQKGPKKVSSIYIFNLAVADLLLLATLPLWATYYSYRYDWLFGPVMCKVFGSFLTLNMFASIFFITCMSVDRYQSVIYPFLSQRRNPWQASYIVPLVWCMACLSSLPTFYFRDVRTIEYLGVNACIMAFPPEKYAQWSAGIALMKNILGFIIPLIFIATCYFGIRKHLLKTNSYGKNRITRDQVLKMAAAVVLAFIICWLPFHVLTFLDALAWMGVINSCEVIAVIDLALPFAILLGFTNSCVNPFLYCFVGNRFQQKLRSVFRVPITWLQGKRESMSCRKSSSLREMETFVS

[14] = Binding affinity to sodium channel site 2 (unknown origin) by radioligand displacement assay; set-up: species or system Homo sapiens
[15] = target: 5-hydroxytryptamine receptor 2B (Homo sapiens, UniProt P41595); experiment: Binding affinity to human 5-HT2B receptor by radioligand displacement assay
Chain of 5-hydroxytryptamine receptor 2B (P41595 whole entry): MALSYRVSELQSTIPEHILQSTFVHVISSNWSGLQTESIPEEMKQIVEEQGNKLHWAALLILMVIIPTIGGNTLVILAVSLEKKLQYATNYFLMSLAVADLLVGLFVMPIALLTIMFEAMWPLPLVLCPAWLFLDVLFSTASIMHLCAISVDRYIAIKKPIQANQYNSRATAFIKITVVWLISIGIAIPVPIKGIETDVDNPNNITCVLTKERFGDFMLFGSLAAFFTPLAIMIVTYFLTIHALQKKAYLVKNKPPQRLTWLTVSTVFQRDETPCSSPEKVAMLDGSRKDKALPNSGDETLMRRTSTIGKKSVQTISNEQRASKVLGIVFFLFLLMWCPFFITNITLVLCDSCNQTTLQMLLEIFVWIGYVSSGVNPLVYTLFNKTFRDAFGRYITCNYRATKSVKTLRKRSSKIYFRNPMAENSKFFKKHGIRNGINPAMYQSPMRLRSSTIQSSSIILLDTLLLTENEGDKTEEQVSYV

[16] = target: Adrenergic receptor alpha-1 (Homo sapiens, UniProt P35348+P25100+P35368); experiment: Binding affinity to human adrenergic alpha1 receptor by radioligand displacement assay

With `C[C@@H]1[C@@H](c2ccccc2)CC(=O)N1CC(N)=O` the Activity [1] was “Active” and the Activity [2] was “inactive”.
`COc1ccc(CCN(C)CCCC(C#N)(c2cc(OC)c(OC)c(OC)c2)C(C)C)cc1OC` (stereo not given) [GALLOPAMIL] showed an IC50 [3] of 20 nM.
Work on `C=C(C)[C@@H]1[C@H]2OC(=O)[C@@H]1[C@]1(O)C[C@H]3O[C@]34C(=O)O[C@H]2[C@]14C` [PICROTOXININ] yielded an IC50 [4] of 250 nM.
With `C[N+]1(C)CCC(OC(=O)C(c2ccccc2)c2ccccc2)CC1` [4-DAMP] the IC50 [5] was 0.8 nM.
With `COc1cc2c(cc1OC)C(=O)C(CC1CCN(Cc3ccccc3)CC1)C2` (stereo not given) [DONEPEZIL] the Ki [6] was 14.6 nM.
`Nc1ncnc2c1ncn2[C@H]1C[C@H](O)[C@@H](COP(O)(=S)OP(=O)(O)OP(=O)(O)O)O1` (stereo not given in full) gave an IC50 [7] of 25 nM.
With `CCC(C)N(C)C(=O)c1cc2ccccc2c(-c2ccccc2Cl)n1` (stereo not given) [PK-11195] the IC50 [8] was 1.1 nM.
For `Cc1ccc(OCC(O)C(C)NC(C)C)c2c1CCC2` (stereo not given) [ZENIDOLOL], the IC50 [9] was 0.5 nM.
Compound `C[C@]12N[C@H](Cc3ccccc31)c1ccccc12` [DIZOCILPINE MALEATE] has an IC50 [10] of 6 nM.
In the case of `C[C@@H]1[C@H](c2ccccc2)CC(=O)N1CC(N)=O`, the Activity [1] is reported as “Active” and the Activity [2] is reported as “inactive”.
Compound `COc1cc(OC)c(C(=O)CCCCN2CCC3(CC2)NC(=O)NC3=O)cc1NS(=O)(=O)c1ccc(C(F)(F)F)cc1` [RS-102,221] has an IC50 [11] of 5.5 nM.
`Nc1ncnc2c1ncn2[C@@H]1O[C@H](COP(=O)(O)CP(=O)(O)OP(=O)(O)O)[C@@H](O)[C@H]1O` [DIPHOSPHOMETHYLPHOSPHONIC ACID ADENOSYL ESTER] gave an IC50 [12] of 3.5 nM.
For `CC(C)[C@H](NC(=O)[C@H](CCCNC(=N)N)NC(=O)[C@@H](N)CC(=O)O)C(=O)N[C@@H](Cc1ccc(O)cc1)C(=O)N[C@H](C(=O)N[C@@H](Cc1cnc[nH]1)C(=O)N1CCC[C@H]1C(=O)N[C@@H](C)C(=O)O)C(C)C` [ANGIOTENSIN] (H-DRVYVHPA-OH), the IC50 [13] was 0.13 nM.
In the case of `C[C@H]1[C@H](c2ccccc2)CC(=O)N1CC(N)=O`, the Activity [1] is reported as “Active” and the Activity [2] is reported as “inactive”.
Compound `COc1ccc(C(=O)O[C@H]2CC[C@@]3(C)[C@@H]4CC[C@H]5[C@]6(O)C[C@H](O)[C@@]7(O)[C@@H](CN8C[C@@H](C)CC[C@H]8[C@@]7(C)O)[C@]6(O)C[C@@]53O[C@]24O)cc1OC` [VERATRIDINE] has an IC50 [14] of 7700 nM.
Work on `COc1cc(CC(C)N)c(OC)cc1I` (stereo not given) yielded an IC50 [15] of 3.2 nM.
In the case of `CC(C)NCC(O)COc1ccc(CC(N)=O)cc1` (stereo not given) [ATENOLOL], the IC50 [16] is reported as 230 nM.
